Measurements as given in ChEMBL document CHEMBL5653613 (Mol Cancer Ther, 2013).
The source made the active and inactive calls. No cut-off for these calls is given here.

How the values were obtained:
[1] = test system: ZR-75-1; assay: Cytotoxicity against human ZR-75-1 cells assessed as inhibition of cell viability incubated for 72 hrs by MTS assay; type: functional, cell-based
How it was run: (§1)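 Untreated cells were seeded at 5,000 cells/well in 96-well plates and run as the control. They were exposed in triplicate for 72 h to graded doxorubicin, bleomycin, cisplatin, paclitaxel or methotrexate (nmol/L range). Viability was read by MTS assay and IC50 was calculated.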

[2] = test system: T47D; assay: Cytotoxicity against human T47D cells assessed as inhibition of cell viability incubated for 72 hrs by MTS assay; type: functional, cell-based; how it was run: as §1
[3] = test system: T47D; assay: Induction of cell cycle arrest in human T47D cells at 5 umol/L preincubated for 24 hrs followed by extensive compound washout and subsequent culturing in compound-free media measured for 60 to 120 mins by immunofluorescence staining based analysis; type: functional; conditions: dose 5.0 µmol/L
How it was run: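 T-47D cells were treated at 37°C with 5 µmol/L for 24 h, washed extensively, then cultured in DMEM with 10% FBS for 30, 60 and 120 min. α- and γ-tubulin were detected by immunofluorescence with DAPI, imaged at 400×. The control was a 24 h preincubation with 5 µmol/L RO-3306. One of 2 experiments.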

[4] = test system: ZR-75-1; assay: Induction of polyploidy in human ZR-75-1 cells at 5 uM incubated for 72 hrs by microscopic analysis; type: functional, cell-based
How it was run: (§2)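 Cells stained with Hema-3 and photographed under a light microscope with CCD camera. Polyploid cells scored as percent of the population.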

[5] = test system: MCF7; assay: Induction of polyploidy in human MCF7 cells at 5 uM incubated for 72 hrs by microscopic analysis; type: functional, cell-based; how it was run: as §2
[6] = test system: T47D; assay: Induction of polyploidy in human T47D cells at 5 uM incubated for 72 hrs by microscopic analysis; type: functional, cell-based; how it was run: as §2
[7] = biological target: Macrophage-stimulating protein receptor (Homo sapiens, UniProt Q04912); assay: Inhibition of RON (unknown origin)
Chain of Macrophage-stimulating protein receptor (Q04912 25-304 limits assumed): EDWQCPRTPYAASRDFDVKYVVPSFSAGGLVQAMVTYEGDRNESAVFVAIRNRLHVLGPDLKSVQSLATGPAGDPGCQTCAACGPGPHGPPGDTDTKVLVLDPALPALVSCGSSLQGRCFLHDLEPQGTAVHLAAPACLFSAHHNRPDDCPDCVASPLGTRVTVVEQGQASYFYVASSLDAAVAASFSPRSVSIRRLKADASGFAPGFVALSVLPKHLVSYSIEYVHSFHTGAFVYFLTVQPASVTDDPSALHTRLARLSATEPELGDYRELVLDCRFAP
Chain of Macrophage-stimulating protein receptor (Q04912 310-1400 limits assumed): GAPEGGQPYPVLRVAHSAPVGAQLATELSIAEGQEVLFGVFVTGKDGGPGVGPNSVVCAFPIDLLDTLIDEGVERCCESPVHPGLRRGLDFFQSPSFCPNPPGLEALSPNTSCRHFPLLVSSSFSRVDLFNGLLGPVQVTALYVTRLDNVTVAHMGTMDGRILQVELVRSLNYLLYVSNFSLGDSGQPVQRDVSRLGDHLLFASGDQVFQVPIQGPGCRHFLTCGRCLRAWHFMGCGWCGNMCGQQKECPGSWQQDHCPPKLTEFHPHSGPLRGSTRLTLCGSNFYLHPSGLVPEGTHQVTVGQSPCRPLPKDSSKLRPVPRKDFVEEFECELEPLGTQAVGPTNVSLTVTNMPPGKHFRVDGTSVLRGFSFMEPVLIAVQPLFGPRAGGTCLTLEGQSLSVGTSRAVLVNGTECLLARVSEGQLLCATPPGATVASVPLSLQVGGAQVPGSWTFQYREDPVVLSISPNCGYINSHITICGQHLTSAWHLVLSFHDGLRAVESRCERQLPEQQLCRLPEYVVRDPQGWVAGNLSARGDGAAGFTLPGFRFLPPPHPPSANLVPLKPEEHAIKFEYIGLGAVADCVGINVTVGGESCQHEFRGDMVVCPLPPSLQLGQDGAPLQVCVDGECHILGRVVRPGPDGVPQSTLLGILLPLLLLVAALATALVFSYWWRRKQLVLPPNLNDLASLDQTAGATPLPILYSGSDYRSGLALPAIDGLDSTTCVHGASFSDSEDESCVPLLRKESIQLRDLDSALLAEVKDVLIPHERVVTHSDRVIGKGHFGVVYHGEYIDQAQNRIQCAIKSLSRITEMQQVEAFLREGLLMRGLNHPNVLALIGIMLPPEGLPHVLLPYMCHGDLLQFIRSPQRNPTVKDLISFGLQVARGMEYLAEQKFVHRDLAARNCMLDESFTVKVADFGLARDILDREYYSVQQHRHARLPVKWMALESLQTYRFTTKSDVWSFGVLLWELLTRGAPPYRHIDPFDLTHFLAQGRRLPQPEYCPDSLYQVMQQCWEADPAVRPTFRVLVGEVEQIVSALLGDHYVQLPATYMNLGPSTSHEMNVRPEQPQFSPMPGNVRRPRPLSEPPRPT

[8] = biological target: Hepatocyte growth factor receptor (Homo sapiens, UniProt P08581); assay: Inhibition of MET (unknown origin)
Chain of Hepatocyte growth factor receptor (P08581 whole entry): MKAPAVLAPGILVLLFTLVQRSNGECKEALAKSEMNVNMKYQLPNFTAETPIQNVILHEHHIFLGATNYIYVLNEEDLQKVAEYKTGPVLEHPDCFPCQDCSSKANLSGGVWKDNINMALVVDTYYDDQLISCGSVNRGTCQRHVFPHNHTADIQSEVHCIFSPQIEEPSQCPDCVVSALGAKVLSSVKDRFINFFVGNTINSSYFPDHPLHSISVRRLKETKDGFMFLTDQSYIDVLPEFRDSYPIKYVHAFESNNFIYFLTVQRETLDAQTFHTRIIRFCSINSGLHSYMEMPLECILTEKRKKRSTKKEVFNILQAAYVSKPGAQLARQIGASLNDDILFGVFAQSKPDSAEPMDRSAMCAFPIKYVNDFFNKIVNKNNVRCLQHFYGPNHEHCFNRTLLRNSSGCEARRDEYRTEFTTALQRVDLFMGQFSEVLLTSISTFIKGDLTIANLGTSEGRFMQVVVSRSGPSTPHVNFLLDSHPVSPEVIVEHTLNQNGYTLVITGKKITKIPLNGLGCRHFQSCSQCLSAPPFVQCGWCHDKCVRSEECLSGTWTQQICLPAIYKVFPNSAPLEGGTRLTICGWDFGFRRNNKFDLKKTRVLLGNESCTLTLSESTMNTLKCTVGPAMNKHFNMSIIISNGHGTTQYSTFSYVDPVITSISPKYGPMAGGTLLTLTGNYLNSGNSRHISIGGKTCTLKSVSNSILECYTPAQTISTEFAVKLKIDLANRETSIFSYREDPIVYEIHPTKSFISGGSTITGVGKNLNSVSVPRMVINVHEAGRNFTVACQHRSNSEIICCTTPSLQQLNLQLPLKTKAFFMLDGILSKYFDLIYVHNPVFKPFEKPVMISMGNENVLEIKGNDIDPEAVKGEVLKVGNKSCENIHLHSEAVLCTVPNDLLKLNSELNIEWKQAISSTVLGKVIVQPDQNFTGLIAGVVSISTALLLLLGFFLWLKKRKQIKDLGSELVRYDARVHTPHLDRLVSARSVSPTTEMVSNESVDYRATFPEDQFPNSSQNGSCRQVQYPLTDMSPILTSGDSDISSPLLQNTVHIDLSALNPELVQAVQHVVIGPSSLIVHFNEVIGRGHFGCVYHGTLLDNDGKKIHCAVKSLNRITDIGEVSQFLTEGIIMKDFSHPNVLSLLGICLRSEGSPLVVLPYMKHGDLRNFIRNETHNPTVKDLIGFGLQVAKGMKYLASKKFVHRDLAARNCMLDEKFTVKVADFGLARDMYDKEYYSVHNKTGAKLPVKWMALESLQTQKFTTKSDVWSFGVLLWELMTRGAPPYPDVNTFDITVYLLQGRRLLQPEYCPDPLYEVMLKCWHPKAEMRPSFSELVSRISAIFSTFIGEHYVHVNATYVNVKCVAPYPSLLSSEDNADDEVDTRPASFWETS

## COc1cccc2c1C(=O)c1c(O)c3c(c(O)c1C2=O)C[C@@](O)(C(=O)CO)C[C@@H]3O[C@H]1C[C@H](N)[C@H](O)[C@H](C)O1 [DOXORUBICIN]
[1]; Homo sapiens, ZR-75-1, 72 h
  IC50: 0.453 µM
[2]; Homo sapiens, T47D, 72 h
  IC50: 0.264 µM

## CC(=O)O[C@H]1C(=O)[C@@]2(C)[C@H]([C@H](OC(=O)c3ccccc3)[C@]3(O)C[C@H](OC(=O)[C@H](O)[C@@H](NC(=O)c4ccccc4)c4ccccc4)C(C)=C1C3(C)C)[C@]1(OC(C)=O)CO[C@@H]1C[C@@H]2O [PACLITAXEL]
[1]; Homo sapiens, ZR-75-1, 72 h
  IC50: 0.0062 µM
[2]; Homo sapiens, T47D, 72 h
  IC50: 0.004 µM

## O=C1N=C(NCc2cccs2)S/C1=C\c1ccc2ncccc2c1
[3]
  Activity: inactive

## Cc1[nH]c(/C=C2\C(=O)Nc3ccc(S(=O)(=O)Cc4c(Cl)cccc4Cl)cc32)c(C)c1C(=O)N1CCC[C@@H]1CN1CCCC1
[4]
  Activity: inactive
[5]
  Activity: inactive
[6]
  Activity: inactive

## COc1ccc2c(Oc3ccc(NC(=O)c4c(C)n(CC(C)(C)O)n(-c5ccccc5)c4=O)cc3F)ccnc2c1
[7]
  IC50: 0.009 µM
[8]
  IC50: 0.004 µM
[4]
  Activity: inactive
[5]
  Activity: inactive
[6]
  Activity: inactive

## CN(Cc1cnc2nc(N)nc(N)c2n1)c1ccc(C(=O)N[C@@H](CCC(=O)O)C(=O)O)cc1 [METHOTREXATE]
[1]; Homo sapiens, ZR-75-1, 72 h
  IC50: 0.066 µM
[2]; Homo sapiens, T47D, 72 h
  IC50: 0.0644 µM

## BLEOMYCIN
[1]; zr-75-1
  IC50: 0.165 µM
[2]; t47d
  IC50: 0.129 µM
